Experimental data published in the EternaBench riboswitch data.

Tested on: MS2 coat protein
Assay: apparent Kd, MS2 coat protein; higher = weaker binding; RNA-MaP array; FMN 200 µM where present
Outline: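 Stalled E. coli RNA polymerase produced the designs on Illumina sequencing-chip clusters. SNAP-549-labelled MS2 coat protein was added from 0.7 or 1.5 nM, doubling to 3 µM, without and then with constant ligand, in 100 mM Tris-HCl pH 7.5, 80 mM KCl, 4 mM MgCl2, BSA, DTT, yeast tRNA and Tween-20. The apparent Kd is the median of filtered per-cluster fits of green signal normalised to red-channel RNA signal and control-cluster median Fmax.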

[1] = designed as: OFF switch for flavin mononucleotide, no ligand
[2] = ligand present: flavin mononucleotide, designed as: OFF switch for flavin mononucleotide
[3] = designed as: ON switch for flavin mononucleotide, no ligand
[4] = ligand present: flavin mononucleotide, designed as: ON switch for flavin mononucleotide

| Sequence | apparent Kd [1] [µM] | apparent Kd [2] [µM] | apparent Kd [3] [µM] | apparent Kd [4] [µM] |
| --- | --- | --- | --- | --- |
| AUAAUGAGAGGAUAUACAUGAGGAUCACCCAUGUUAUUAUCACGGCGUGCUCCAUUACGUAGAAGGCUCAUUUA | 0.117 | 0.0352 | – | – |
| AUAAUGAGUCAAGGAUAUCCGAGCUGAAUGCUAGGAGAAGGUGACAUGAGGAUCACCCAUGUCUCUCCGAGCAUGGUAUUCUCA | 0.0286 | 0.0336 | – | – |
| AUAAUGUAAGGAUAUCAGUCGACUAGCUUCGGCUAGUCGACUGAGAAGGUACAUGAGGAUCACCCAUGUGUUUC | 0.0377 | 0.209 | – | – |
| AUAAUGUGAGGAUAUCAGUAGUAUUGCUUCGGCAAUACUACUGAGAAGGCACAUGAGGAUCACCCAUGUGAUCA | 1.38 | 0.0328 | – | – |
| AUAAUUAUAUAUUUCACAAGAAUCAGAAGGCGUUACAUGAGGAUCACCCAUGUUUUGUAUAGUAACGAGGAUAUGAUAUGGAAA | 0.0152 | 0.014 | – | – |
| AUAAUUUAAGUGAGGAUAUACCUAUGGAAACAUAGGUAGAAGGCACAUGAGGAUCACCCAUGUUUUUACACAAA | 0.0178 | 0.0379 | – | – |
| AUACAUGAGGAUCACCCAUGUUACUGGGUCUAUAUAGAACGUAGAAGGAUGUAUUGAAGAAGAUCAUAGGAUAUACUUUAUAGU | 0.0499 | 0.0389 | – | – |
| AUACAUGAGGAUCACCCAUGUUACUUGGUCUUGAUAUUACGUAGAAGGAUGAUAUUAUUAUUAGCAUAGGAUAUACAAUUUGUA | 0.017 | 0.0128 | – | – |
| AUACCACGAGGAUAUCGUCUAUAAUACAUGAGGAUCACCCAUGUUAUAUCUGUAAUGUUUCGAGAAGGCGUGUGUU | 0.0189 | 0.0146 | – | – |
| AUACGGGCUAACAUGAGGAUCACCCAUGUGUUAUACUUAAUAUAGGAUAUGUUUAUACUUUUUGGGCAGAAGGAUGGCCCGUAU | – | – | 0.0535 | 0.0449 |
| AUACUCAUGUAAGGAUAUGCAGCCGUUUCGGCUGCAGAAGGUACUAAAAUACAUGAGGAUCACCCAUGUCUCUCGCAUUGCGAG | – | – | 0.753 | 0.117 |
| AUACUGAGCGUAAGUUACCUGAACAUGAGGAUCACCCAUGUGGAGGAUAUUGACCUAGCAAAGCUCGAGAAGGCCACUGGGAUG | 0.0248 | 0.0191 | – | – |
| AUAGGCCUAGGAUAUACAUGAGGAUCACCCAUGUUAAUACUUCAAUCAAGUUAAUAGUGUAGAAGGAGGAAUAA | 0.0276 | 0.0324 | – | – |
| AUAGUUUUUGAGAAGGCAUUUCUUAAGUGAUCUUACUAGUACAUGAGGAUCACCCAUGUUUUGUAUGAGGAUAUCAGUAGGUUG | 0.0339 | 0.0317 | – | – |
| AUAUAAAUAUAGGAUAUCGAAUUUAUUAAUUAUCGAGAAGGAUAAACAUGAGGAUCACCCAUGUGGUAUCAUGG | 0.366 | 0.336 | – | – |
| AUAUAUAUAUCAGGAUAUGGACAGGCCUGUCCGUAUUGAGACAGUAACAUGAGGAUCACCCAUGUCCAGAAGGGAUCUAUAUAU | 0.0405 | 0.0494 | – | – |
| AUAUCAAGCAAGGAUAUGCAAAUGGUUAUUUAUGCAGAAGGUGCGACAUGAGGAUCACCCAUGUUUCUGGGUUU | 0.0877 | 0.134 | – | – |
| AUAUCUUGUCGAGGAUAUGUUGUAUUGAUCUGAAAACAUGAGGAUCACCCAUGUAUACGGUGGGAACAGAAGGUGGAUGUAGAA | 0.318 | 0.356 | – | – |
| AUAUGAUAGAUAGGAUAUACUGAGGUUGAAUGGGUAGAAGGAUCGAUAGGGAAGACUACAUGAGGAUCACCCAUGUUGUGUAUU | – | – | 0.151 | 0.0816 |
| AUAUGGAAUACAGGAUAUGUAAGUUUUAAGUGUAUUGGUUAUUACUUAACAACAGAAGGGUAUUACAUGAGGAUCACCCAUGUA | – | – | 0.0128 | 0.01 |
| AUAUGUUAUUAGGAUAUUAAUGCGCGGUCGCAUUAAGAAGGAGUGACAUGAGGAUCACCCAUGUACCACGCUCA | 0.0243 | 0.0233 | – | – |
| AUAUUAUUGAUCCAUUUUUUCAACAUGAGGAUCACCCAUGUGCAGGAUAUCGUGUGUUUUAUAAACGAGAAGGGCAAAUUCAUU | 0.0826 | 0.218 | – | – |
| AUAUUGUGAGGAUAUGAACUUAGUAUCGAAAGAUACUAACUUCAGAAGGCACAUGAGGAUCACCCAUGUUUCUC | 0.0723 | 0.689 | – | – |
| AUCAGCUCGUCAGGAUAUACAUCACUGCUUCGGCAGUGUAUUAAGGUCACAUGAGGAUCACCCAUGUAGAAGGGACGAGCUGAU | 0.0212 | 0.142 | – | – |
| AUCAGCUCGUCAGGAUAUACAUCACUGCUUCGGCAGUGUGGUAAGAUCACAUGAGGAUCACCCAUGUAGAAGGGACGAGCUGAU | 0.0139 | 0.217 | – | – |
| AUCAGCUCGUCAGGAUAUACGUCACUGCCUCAGCAGUGUGGUAAGAUCACAUGAGGAUCACCCAUGUAGAAGGGACGAGCUGAU | 0.0155 | 0.299 | – | – |
| AUCAGCUCGUCAGGAUAUACGUCACUGCGUCAGCAGUGUGGCAAGAUCACAUGAGGAUCACCCAUGUAGAAGGGACGAGCUGAU | 0.0212 | 0.399 | – | – |
| AUCAGCUCGUCAGGAUAUACGUCACUGCGUCAGCAGUGUGGUAAGAUCACAUGAGGAUCACCCAUGUAGAAGGGACGAGAUGAU | 0.0138 | 0.247 | – | – |

| Sequence | apparent Kd [1] [µM] | apparent Kd [2] [µM] | apparent Kd [3] [µM] | apparent Kd [4] [µM] |
| --- | --- | --- | --- | --- |
| AUCAGCUCGUCAGGAUAUACGUCACUGCGUCAGCAGUGUGGUAAGAUUACAUGAGGAUCACCCAUGUAGAAGGGACGAGCUGAU | 0.00638 | 0.00859 | – | – |
| AUCAGCUCGUCAGGAUAUACGUCACUGCGUUAGCAGUGUGGUAAGAUCACAUGAGGAUCACCCAUGUAGAAGGGACGAGCUGAU | 0.0138 | 0.263 | – | – |
| AUCAGCUCGUUAGGAUAUACGUCACUGCGUCAGCAGUGUGGUAAGAUCACAUGAGGAUCACCCAUGUAGAAGGGACGAGCUGAU | 0.0128 | 0.0942 | – | – |
| AUCCCGAUAGCAGGAUAUUUCUGCAGUUGUGGUUAGGUCGCCCUACAUGAGGAUCACCCAUGUAGAGAGAAGGGCUGUGGUAAU | 0.00671 | 0.00683 | – | – |
| AUCCGGGCCCAGAAGGUGCCAGCGAGAGCUGCACAUGAGGAUCACCCAUGUUGUCGGUGACGACGCAAGGAUAUGGGCCCGGAU | – | – | 0.0244 | 0.00689 |
| AUCCUGCGAGGAUAUACAUAGUGACGUCUGUUUGGUCUUAAACAUGAGGAUCACCCAUGUAGAAGGUGCGUCAC | 0.0158 | 0.0195 | – | – |
| AUCGUUAACGAAGGAUAUGGUUACAUGAGGAUCACCCAUGUAUUUUUUGUGAUCUUGUUUAAGUUCCAGAAGGUCGUUAACGUA | 0.551 | 0.71 | – | – |
| AUCUAGUCAGGAUAUCGUACAAUAUGGAAAACAUAGAGGUACGAGAAGGGACAUGAGGAUCACCCAUGUAAAAC | 0.0362 | 0.0381 | – | – |
| AUCUGACAUGAGGAUCACCCAUGUAUUCGAGCAUGAGGAUAUAUGACUCGUCAUCGGCGGAUAGAAGGCAUGGUUG | – | – | 0.0975 | 0.189 |
| AUGAAGUCAGGAUAUGCCACGUAAAGCCAUGGCUUUGGAGUGUAGAAGGGACAUGAGGAUCACCCAUGUUGUCC | 0.0309 | 0.0322 | – | – |
| AUGACUCGUGUUAGGAUAUCUUCGGCGUGGCUGAUGGAGAAGGGACAUGAGGAUCACCCAUGUAUCCUGGUCGG | 0.0713 | 0.123 | – | – |
| AUGAGAAAAGCAGGAUAUCUAUUGUCUCAGAAACAUGAGGAUCACCCAUGUAGAGAAGGGCUAAGACCGACUCUUCGGAGUUGA | 0.00966 | 0.00977 | – | – |
| AUGAGAAAAGCAGGAUAUCUAUUGUCUCAGAAACAUGAGGAUCACCCAUGUAGAGAAGGGCUAAGACUGACUCUUCGGAGUUGA | 0.0106 | 0.00946 | – | – |
| AUGAUGUCAGGAUAUCGUUGGCUCACUUGUGUGUGCCAGUUCGAGAAGGGACAUGAGGAUCACCCAUGUUUUUA | 0.045 | 0.252 | – | – |
| AUGCAGCUACCACAGGAUAUACGUGGAUCGACAUGAGGAUCACCCAUGUAUAUCCUAAUAAUUGCGUAGAAGGGUGGUCAGCUGC | – | – | 1.54 | 0.103 |
| AUGCGACAUGAGGAUCACCCAUGUGAGGAUAUGGCCUGUUUGGCGUGUGCUGGCUCUGUCAGAAGGCGCGUGGG | 0.103 | 0.27 | – | – |
| AUGCUAGUGUGAGGAUAUCAACAUGAGGAUCACCCAUGUUGGAAGUACCCGACAUGAGGUACGGAUGAGAAGGUACAUUAGCAU | 0.0156 | 0.0253 | – | – |
| AUGCUGUCAGGAUAUCGUUAAUUUAGUUGUUUGUAUUAGUUCGAGAAGGGACAUGAGGAUCACCCAUGUAUGUA | 0.0307 | 0.0548 | – | – |
| AUGCUUCACACAGGAUAUACAUGAGGAUCACCCAUGUGUCCUCCGUAAUUGACACCAAUUACGCUGUAGAAGGGUGUGAAGCAU | 0.258 | 0.188 | – | – |
| AUGCUUCACACAGGAUAUACAUGAGGAUCACCCAUGUGUCCUCCGUAGCUGACACGAGCUACGCUGUAGAAGGGUGUGAAGCAU | 0.234 | 0.223 | – | – |
| AUGCUUUAUGUAGGAUAUGCAUACGGUACGUAUGCAGAAGGACAUGAGGAUCACCCAUGUAUAUUAUUAUUACAUAUCAUACAU | 0.0266 | 0.377 | – | – |
| AUGCUUUAUGUAGGAUAUGCAUACUGUUAGUAUGCAGAAGGACAUGAGGAUCACCCAUGUAUAUUAUUAUUACAUAUCAUACAU | 0.026 | 0.311 | – | – |
| AUGGACGCAGGAUAUACAUGAGGAUCACCCAUGUUAGGGUUGUGAGUAGGAAGGGAAGGUAGAAGGGCGAGAGU | 0.12 | 0.141 | – | – |
| AUGGACGUCGUAGGAUAUGUAGGAUUCUCCUACAUGAGGAUCACCCAUGUUGACGUGGAGGACGGACAGAAGGACGGUGUCCAU | – | – | 0.00722 | 0.0048 |
| AUGGAUAUCACAGGAUAUGCUAUGGAUACCAUAGCAGAAGGGUGAUCCAUCCUAUGUGAACACAUGAGGAUCACCCAUGUGUCC | – | – | 0.0984 | 0.0179 |
| AUGGUACAUGAGGAUCACCCAUGUCAGGAUAUCGGCUGUGACGUGAAAAGAGUGUUAGCGAGAAGGGACUGCAA | 0.0373 | 0.0431 | – | – |
| AUGGUGACGUAGAAGGGUGACAUGAGGAUCACCCAUGUGCCGAUAUUUUUCGAAAUAUGUCGGCCACAGGAUAUACGUGCCAUC | – | – | 0.0687 | 0.136 |
